Consider eight molecules from ChEMBL document CHEMBL4011607 (J Med Chem, 2017).

The test system of data set [1] is Rattus norvegicus. Description: (§1) Volume of distribution at steady state in rat at 0.5 mg/kg, iv. In kind it is ADME, organism-based. The conditions noted are these: in vivo. In a few lines:
(§2)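 Rats received 0.5 mg/kg iv as a solution in DMSO. Clearance, half-life and Vdss are taken from the plasma profile. Unbound clearance is total clearance divided by plasma fraction unbound.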

A short description of data set [2]: AUC in dog at 2 mg/kg, po. The conditions noted are these: in vivo. In kind it is ADME, organism-based, Canis lupus familiaris. In short, it runs like this: (§3)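 Single oral dose in solution in 1% Tween 80/2.0% HPMC, 97% water, pH 10 with KOH; rat 10 mg/kg, dog 2 mg/kg. Plasma profile gives AUC, tmax and %F.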
In data set [3] the test system is Canis familiaris. In words: (§4) Volume of distribution at steady state in dog at […], iv. Format: ADME, organism-based, Canis lupus familiaris. The conditions noted are these: in vivo.
The nature of data set [4]: (§5) Oral bioavailability in dog at 2 mg/kg. In kind it is ADME, organism-based, Canis lupus familiaris. The conditions noted are these: in vivo. In a few lines:
as §3

Data set [5] can be described thus: Tmax in rat at 10 mg/kg, po. In kind it is ADME, organism-based. The conditions noted are these: in vivo. In a few lines:
as §3

Data set [6] can be described thus: Chemical stability of compound assessed as racemization in presence of HCL at 37 degC after 24 hrs. In kind it is physicochemical. The conditions noted are these: buffer. In a few lines: (§6)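 Racemization of the atropisomer was followed in 10% HCl under two conditions: 37 °C for 24 h and 100 °C for 1 h.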
In data set [7] the test system is Rattus norvegicus. Description: (§7) Clearance in rat at 0.5 mg/kg, iv. In kind it is ADME, organism-based. The conditions noted are these: in vivo. In a few lines: as §2
In data set [8] the test system is Rattus norvegicus. In words: Unbound clearance in rat at 0.5 mg/kg, iv. The conditions noted are these: in vivo. Format: ADME, organism-based. In short, it runs like this: as §2
The nature of data set [9]: Oral bioavailability in rat at 10 mg/kg. In kind it is ADME, organism-based. The conditions noted are these: in vivo. In short, it runs like this: as §3
The subject of data set [10] is Canis familiaris. In words: (§8) Half life in dog at […], iv. Format: ADME, organism-based, Canis lupus familiaris. The conditions noted are these: in vivo.
The nature of data set [11]: Chemical stability of compound in NaOH assessed as racemization at above 100 degC. In kind it is physicochemical. In short, it runs like this: (§9)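 Racemization kinetics of the atropisomer were examined in neutral media (toluene, water) and basic media (NaOH) with heating above 100 °C.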
A short description of data set [12]: Tmax in dog at 2 mg/kg, po. In kind it is ADME, organism-based, Canis lupus familiaris. The conditions noted are these: in vivo. In a few lines: as §3
A short description of data set [13]: AUC in rat at 10 mg/kg, po. Format: ADME, organism-based. The conditions noted are these: in vivo. In short, it runs like this:
as §3

In data set [14] the test system is Rattus norvegicus. In words: (§10) Half life in rat at 0.5 mg/kg, iv. In kind it is ADME, organism-based. The conditions noted are these: in vivo. In a few lines:
as §2

Data set [15] in a line: Chemical stability of compound assessed as racemization in presence of HCL at 100 degC after 1 hr. The conditions noted are these: buffer. Format: physicochemical. In a few lines:
as §6

Data set [16] deals with Canis familiaris. In words: Unbound clearance in dog at […], iv. Also: dose 0.25 mg/kg. In kind it is ADME, organism-based, Canis lupus familiaris. The conditions noted are these: in vivo.
Data set [17] is described as follows: Chemical stability of compound in toluene assessed as racemization at above 100 degC. In kind it is physicochemical. In short, it runs like this:
as §9

Data set [18] can be described thus: Chemical stability of compound in water assessed as racemization at above 100 degC. In kind it is physicochemical. The conditions noted are these: buffer. In short, it runs like this: as §9
For data set [19], the system named is Canis familiaris. Description: (§11) Clearance in dog at […], iv. In kind it is ADME, organism-based, Canis lupus familiaris. The conditions noted are these: in vivo.
Data set [20] in a line: as §1. Format: ADME, organism-based. The conditions noted are these: in vivo, read-out: Vdss. In short, it runs like this: as §2
Data set [21] can be described thus: as §4. Format: ADME, organism-based, Canis lupus familiaris. The conditions noted are these: in vivo, read-out: Vdss.
Data set [22] is described as follows: as §7. Format: ADME, organism-based. The conditions noted are these: in vivo. In short, it runs like this: as §2
The nature of data set [23]: as §8. In kind it is ADME, organism-based, Canis lupus familiaris. The conditions noted are these: in vivo.
Data set [24] in a line: Intrinsic clearance in human liver microsomes at 1 uM after 40 mins by LC-MS/MS assay. Format: ADME, microsome. The conditions noted are these: read-out: CLH.
Data set [25] can be described thus: as §10. Format: ADME, organism-based. The conditions noted are these: in vivo. In a few lines:
as §2

A short description of data set [26]: Intrinsic clearance in rat liver microsomes at 1 uM after 40 mins by LC-MS/MS assay. Format: ADME, microsome. The conditions noted are these: read-out: CLH. A general note: Microsomes from liver hold many membrane-bound enzymes, among them those of drug oxidation.
Data set [27] is described as follows: Intrinsic clearance in dog liver microsomes at 1 uM after 40 mins by LC-MS/MS assay. The conditions noted are these: read-out: CLH. In kind it is ADME, Canis lupus familiaris, microsome.
A short description of data set [28]: as §11. Format: ADME, organism-based, Canis lupus familiaris. The conditions noted are these: in vivo.
In a further data set the test system is Plasma. In words: Plasma concentration in po dosed capsaicin-induced nociception pain C57BL/6 mouse model administered 4 hrs prior to capsaicin challenge. Format: ADME, organism-based. The conditions noted are these: in vivo.
In data set [29] the test system is Canis familiaris. Description: Drug metabolism in po dosed dog assessed as racemization after 24 hrs. Format: ADME, organism-based, Canis lupus familiaris. The conditions noted are these: in vivo. In a few lines:
(§12)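 A related atropisomeric analogue was dosed to preclinical species and checked in vivo for interconversion to the other atropisomer. Monkey iv, 1 h; rat iv, 1 h; dog po, 24 h; mouse po, 12 h.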

For the next data set, the system named is Mus musculus. Description: Drug metabolism in po dosed mouse assessed as racemization after 12 hrs. Format: ADME, organism-based. The conditions noted are these: in vivo. In a few lines: as §12
A further data set concerns Rhesus monkey. Description: Drug metabolism in iv dosed monkey assessed as racemization after 1 hr. Format: ADME, organism-based, Macaca mulatta. The conditions noted are these: in vivo. In a few lines: as §12
For data set [30], the system named is Rattus norvegicus. Description: Drug metabolism in iv dosed rat assessed as racemization after 1 hr. The conditions noted are these: in vivo. Format: ADME, organism-based. In short, it runs like this: as §12
Data set [31] deals with Canis familiaris. The description is as §5. In kind it is ADME, organism-based, Canis lupus familiaris. The conditions noted are these: in vivo. In short, it runs like this: as §3
Data set [32] in a line: Chemical stability of compound in 1N NaOH assessed as amide bond hydrolysis at room temperature. In kind it is physicochemical.

One may read the Vdss as the apparent volume that relates the amount in the body to the concentration in plasma or blood. As a reminder, the AUC is concentration integrated over time. As a reminder, the Tmax is the time from dosing to the highest level. Turning to `COc1cc(-c2cccc(F)c2)c(F)cc1-n1c(=O)ccc2cc(S(=O)(=O)Nc3ccon3)ccc21` (atropisomer P), the distribution volume (Vdss) turned out to be 1.8 L/kg with Rattus norvegicus [1] and 0.14 L/kg with Canis familiaris [3]. Moreover, the exposure (AUC) in data set [2] was determined as 600 µM·h; in data set [13] it was 65 µM·h. In addition, the results for the bioavailability in [4] and in data set [9] were 62% and 66%, respectively. The time of peak concentration (Tmax) in data set [5] was 2.7 h; in data set [12] it was 4 h. Moreover, the Stability result in data set [6] is reported as “Stable”; in [11], “Unstable”; in data set [15], “Stable”; in data set [17] it was “Unstable”; in data set [18], “Unstable”. Moreover, the CL in the data set on Rattus norvegicus [7] amounted to 3.17 mL/min/kg; in the data set with Canis familiaris [19], 0.075 mL/min/kg. In addition, the CL free was determined as 917 mL/min/kg in the data set on Rattus norvegicus [8] and 33 mL/min/kg with Canis familiaris [16]. Further, the values for the t1/2 in the data set with Canis familiaris [10] and in the data set with Rattus norvegicus [14] were 4 h and 2.6 h, respectively.

Broadly, the clearance is a measure of how efficiently the substance is removed, as volume per time. The half-life is the time needed for the level to fall by half in the phase considered. On to `COc1cc(-c2cccc(OC(F)F)c2)c(F)cc1-n1c(=O)ccc2cc(S(=O)(=O)Nc3ccon3)ccc21`, for which the Vd in data set [20] is 2.2 L/kg; in data set [21], 0.22 L/kg. The results for the bioavailability in data set [4] and in data set [9] were 54% and 30%, respectively. The clearance in data set [22] is 15.2 mL/min/kg; in data set [28] it was 0.3 mL/min/kg. Also, the CL free in the data set with Rattus norvegicus [8] stood at 3780 mL/min/kg; in the data set on Canis familiaris [16] it was 43.3 mL/min/kg. Further, the figures for the half-life in data set [23] and in [25] were 11 h and 1.8 h, respectively. Moreover, the microsomal CLint at 1 µM in data set [24], in [26] and in [27] was below 5 µL/min/mg in each case.

With `COc1cc(-c2cccc(C(F)(F)F)c2)ccc1-n1c(=O)ccc2cc(S(=O)(=O)Nc3ncccn3)ccc21`, the Vd in data set [20] worked out at 2.5 L/kg; in data set [21], 0.47 L/kg. For the same molecule, the bioavailability was 79% in data set [4] and 83% in [9]. Further, the clearance in data set [22] was 7 mL/min/kg; in [28], 0.167 mL/min/kg. Moreover, the CL free came out at 883 mL/min/kg in the data set with Rattus norvegicus [8] and 12.8 mL/min/kg in the data set with Canis familiaris [16]. For the same molecule, in the data set with Plasma, the Drug uptake entry is “Dose-dependent effect”. The half-life in [23] was 34 h; in [25] it was 4.6 h. The microsomal CLint at 1 µM in data set [24] is 5 µL/min/mg; in [26], 12 µL/min/mg; in data set [27], below 5 µL/min/mg.

As to `COc1cc(C(F)(F)F)ccc1N1CCOc2cc(S(=O)(=O)Nc3nccs3)ccc21`, the clearance in [22] is 4 mL/min/kg. The molecule also showed a CL free with Rattus norvegicus [8] of 667 mL/min/kg.

Turning to `COc1cc(-c2ccc(F)c(C)c2)c(F)cc1-n1c(=O)ccc2cc(S(=O)(=O)Nc3ccon3)ccc21`, the Stability result is given as “Unstable”. Also, the Vd in data set [20] came to 1.5 L/kg. Besides, the Vd in data set [21] was found to be 0.32 L/kg. Moreover, the bioavailability in [4] turned out to be 116%. Moreover, the Drug metabolism result in the data set with Canis familiaris [29] is reported as “Metabolite_Notdetected”. For the same molecule, the clearance in [22] is 10.2 mL/min/kg. In the data set with Rattus norvegicus [8], this molecule yielded a CL free of 1680 mL/min/kg. In addition, in [9], the bioavailability turned out to be 67%. The Drug metabolism result in the data set with Mus musculus is “Metabolite_Notdetected”. For the same molecule, in the data set on Rhesus monkey, the Drug metabolism result was “Metabolite_Notdetected”. For the same molecule, the half-life in [23] was 14 h. Besides, the microsomal CLint at 1 µM in data set [24] was found to be 5 µL/min/mg. In addition, the half-life in data set [25] was 1.9 h. Also, the microsomal CLint at 1 µM in data set [26] amounted to 16 µL/min/mg. The microsomal CLint at 1 µM in data set [27] was below 5 µL/min/mg. In the data set on Canis familiaris [16], this molecule came in with a CL free of 56.7 mL/min/kg. Further, in the data set on Rattus norvegicus [30], the Drug metabolism entry was “Metabolite_Notdetected”. The clearance in data set [28] is 0.283 mL/min/kg.

Take `COc1cc(-c2cc(OC)c(-n3c(=O)ccc4cc(S(=O)(=O)Nc5ncccn5)ccc43)cc2F)ccc1Cl`: the Vd worked out at 1.3 L/kg in data set [20] and 0.47 L/kg in data set [21]. The same molecule had a F with Canis familiaris [31] of 157%. Further, the clearance in data set [22] was 8.33 mL/min/kg; in [28] it was 0.583 mL/min/kg. Moreover, the CL free is 1670 mL/min/kg with Rattus norvegicus [8] and 96.7 mL/min/kg in the data set on Canis familiaris [16]. Besides, the bioavailability in data set [9] came to 55%. Further, the values for the half-life in [23] and in [25] were 12 h and 2.4 h, respectively. For the same molecule, the figures for the microsomal CLint at 1 µM in data set [24], in data set [26] and in data set [27] were below 5 µL/min/mg, 12 µL/min/mg and below 5 µL/min/mg, respectively.

Regarding `COc1cc(-c2cccc(F)c2)c(Cl)cc1-n1c(=O)ccc2cc(S(=O)(=O)Nc3ccon3)cnc21`, the Stability result was “Unstable”.

Take `COc1cc(C(F)(F)F)ccc1N1C(=O)COc2cc(S(=O)(=O)Nc3nccs3)ccc21`: the Stability result in data set [32] is recorded as “Unstable”.
